Published values of several laboratories.
Lines come from different studies, so protocols differ.
Target: BMP-2-inducible protein kinase (BMP2K, Homo sapiens, UniProt Q9NSY1)

SMILES	test	conditions	remaining binding [%]
COc1cnc(Nc2cccc(S(N)(=O)=O)c2)nc1N1CCN(c2ccccc2)CC1	binding, competition with immobilised ligand	1 µM	57
c1cnn2ncc(-c3ccnc(N4CCC45COC5)n3)c2c1	binding	1 µM	61
O=C(N1CCS(=O)(=O)CC1)N1C[C@H](c2ccc(OC(F)(F)F)cc2)C[C@H](c2nc(C3CC3)no2)C1	cell-free assay, competition with immobilised ligand	1 µM	97
O=C(c1ccc(Nc2ncc(Cl)c(-c3cc4ccccc4s3)n2)cc1)N1CCC(N2CCCC2)CC1	binding, competition with immobilised ligand	1 µM	0
CN(C)c1ncc(F)c(-c2cnn3ncccc23)n1	binding	1 µM	100
COc1ncc2cc3ccccc3nc2c1C#N	cell-free assay, competition with immobilised ligand	5 µM	100
C[C@@H](c1ccc(-n2cnc3c(N)ncnc32)cc1)N1CCc2nn(C)c(Cc3ccccc3)c2C1=O	binding, competition with immobilised ligand	0.1 µM	84
CN(C)c1nccc(-c2cnc3ncccn23)n1	binding	1 µM	100
CCC(=O)N[C@@H]1CC[C@H](C(=O)N(C)c2ccc(-c3nc4ccccc4o3)cc2)C1	cell-free assay, competition with immobilised ligand	1 µM	100
O=C(c1ccc(Nc2nccc(-c3cc4ccccc4s3)n2)cc1)N1CCC(N2CCCC2)CC1	binding, competition with immobilised ligand	1 µM	0.5
O=C(Nc1c[nH]nc1C(=O)NC1CCNCC1)c1cc(F)cc(F)c1	binding, competition with immobilised ligand	1 µM	53
Cc1cc(C)c(-n2ccn3nc(-c4cccnc4)cc23)cc1NC(=O)c1cc(C#N)cc(S(F)(F)(F)(F)F)c1	cell-free assay, competition with immobilised ligand	0.1 µM	94.7
Nc1ncc2c(n1)-c1c([nH]c3ccc(C#CC4CC4)cc13)CCCC2	binding, competition with immobilised ligand	1 µM	88
CNC(=O)Nc1ccc2c(c1)CC[C@@]21OC(=O)N(CC(=O)N(Cc2ccc(F)cc2)[C@@H](C)C(F)(F)F)C1=O	cell-free assay, competition with immobilised ligand	1 µM	98
N[C@H]1CCN(c2nccc(-c3cnn4ncccc34)n2)C1	binding	1 µM	88
c1cncc(-c2cccc(Nc3nccc(NC4CCCCC4)n3)c2)c1	binding, competition with immobilised ligand	10 µM	21
Cc1c(C(=O)O)cc(-c2ccc(C3CCNCC3)cc2)c2ccc(-c3ccc(C(F)(F)F)cc3)cc12	binding, competition with immobilised ligand	1 µM	83
COc1cnc(Nc2cccc(S(N)(=O)=O)c2)nc1N1CCN(c2ccccc2)C(=O)C1	binding, competition with immobilised ligand	1 µM	80
C[C@H]1CCN(c2nccc(-c3cnn4ncccc34)n2)C1	binding	1 µM	83
Cc1nc(N2CC[C@@H](O)C2)ncc1-c1cc(C(F)(F)F)cc2[nH]ncc12	binding, competition with immobilised ligand	1 µM	100
Cc1cnn2ncc(-c3ccnc(N(C)C)n3)c2c1	binding	1 µM	80
O=C(NCCCN1CCOCC1)c1ccc(Nc2ncc(Cl)c(-c3ccc(Cl)s3)n2)cc1	binding, competition with immobilised ligand	1 µM	0.1
